The list is not random: actives were taken first. Their share in the collection is about 2.3%.
MsrA act = bovine methionine sulfoxide reductase A activation | activation, % at 10.6 µM | 360,000 compounds, 0.3% hits | purified bovine MsrA, absorbance read-out; in the data active = activation above about 7.5%;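 note: 0% = vehicle and 100% = reference activator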
MC4R antag cAMP = blocks human MC4R cAMP signaling. P32245. MC4R-expressing cells, MTII-stimulated cAMP, LANCE TR-FRET. inhibition, % at 6.5 µM. 360,000 compounds, 0.48% hits;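 active = inhibition above its plate's cutoff, the mean of tested wells on that plate plus 3 SD, cut at about 29% in these data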;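 note: 0% = Melanotan II alone and 100% = Melanotan II plus saturating MCL0020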
Target sequence (P32245 whole entry, looked up): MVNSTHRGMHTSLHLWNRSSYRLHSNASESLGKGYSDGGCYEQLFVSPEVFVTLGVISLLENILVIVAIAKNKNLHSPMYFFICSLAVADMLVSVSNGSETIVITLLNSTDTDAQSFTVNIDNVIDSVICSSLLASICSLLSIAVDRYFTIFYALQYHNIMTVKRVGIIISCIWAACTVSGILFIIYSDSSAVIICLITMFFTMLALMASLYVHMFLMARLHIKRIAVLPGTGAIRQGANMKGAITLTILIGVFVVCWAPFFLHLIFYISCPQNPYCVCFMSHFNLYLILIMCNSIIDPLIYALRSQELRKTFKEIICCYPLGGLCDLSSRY
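Assay system: U2OS-MC4R stable cell line; Also added: Melanotan II; Technique: Eu-cAMP/anti-cAMP TR-FRET, emission 671 nm; Times: 30-min compound, 1-h challenge, 1-h detection, room temperature.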
MC4R ag barr = activates human MC4R beta-arrestin recruitment; 360,000 compounds, 0.98% hits; activation, % at 8.9 µM; U2OS MC4R beta-arrestin complementation, luminescence; percent of melanotan II response, DMSO zero; AID 540308; P32245;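 active = activation above a per-plate cutoff, the mean activation of sample wells on that plate plus 3 SD, cut at about 8% in these data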
MsrA inh = inhibitors of bovine MsrA. inhibition, % at 15.5 µM. purified bovine MsrA, absorbance read-out. 360,000 compounds, 0.75% hits; in the data active = inhibition above about 4.5%;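 note: 0% = vehicle wells with enzyme and 100% = reference inhibitor wells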
* = called active by the depositor; / = no result shown.

SMILES	MsrA act	MC4R antag cAMP	MC4R ag barr	MsrA inh
CCOC(=O)c1sc(-c2ccccc2)cc1NC(=O)Nc1ccccc1	-2	9	0	4
C#CCOCCOCCOCCNc1nc(N2CCN(C(=O)CCCCCCCCCCNC(=O)[C@H](CCCCN)n3cc(C[C@@H](C)CC)nn3)CC2)nc(N2CCN(C(=O)CCCCCCCCCCNC(=O)[C@@H]([C@H](C)O)n3cc(C)nn3)CC2)n1	0	44*	-1	/
C/C(CC(=O)Nc1cccc(Cl)c1Cl)=N\NC(=O)C(=O)N1CCCC1	-2	9	-1	1
COc1cc2nc3n(c(=O)c2cc1OC)-c1cc2ccccc2cc1C(=O)NC3Cc1ccccc1 (stereo not drawn)	-2	8	-1	1
CCN(CC)S(=O)(=O)c1ccc(N2CC(C(=O)NCCc3c[nH]c4ccccc34)CC2=O)cc1 (stereo not drawn)	-3	2	-2	-1
CC(=O)CSc1ccc(-c2nc3cc(C)c(C)cc3[nH]2)cn1	-3	7	-4	4.7*
CC(=O)Nc1ccc(OCCC[n+]2ccccc2)cc1	-3	-1	-2	0
O=C(Nc1cccc(-c2nc3cccnc3s2)c1)c1ccc(Cl)nc1	-3	3	8.6*	1
CCCn1c(CNC(=O)c2cccs2)nc2ccccc21	-1	5	0	-1
O=C1ON=C(c2ccccc2)/C1=C/c1ccc(-c2ccccc2[N+](=O)[O-])o1	-3	32*	-1	1
COc1ccc(-c2nnc(-c3ccc(N(C)C)cc3)o2)cc1	-8	3	5	1
COc1ccc(S(=O)(=O)NCC2CCCN(Cc3ccccc3Cl)C2)cc1 (stereo not drawn)	0	-4	-1	-1
CC(O)(CS(=O)(=O)Cc1ccccc1)C(=O)Nc1cccc(C(F)(F)F)c1 (stereo not drawn)	10*	11	-3	0
Nc1ccccc1-c1nnn(CC(=O)Nc2ccc3c(c2)OCCO3)n1	-1	5	-3	3
Cc1cc(-c2n[nH]c(=S)n2/N=C/C=C/c2ccco2)n[nH]1	2	3	-1	1
CN(C)c1ccc(-c2nnc(-c3ccccc3F)o2)cc1	4	8	-1	4.6*
COc1cc2cc(CN(Cc3nnnn3Cc3ccccc3)CC3CCCO3)c(=O)[nH]c2cc1OC (stereo not drawn)	-1	3	-3	3
CN(C)c1ccc(CN(C(=O)COc2ccc(F)cc2)C2CCS(=O)(=O)C2)cc1 (stereo not drawn)	8.2*	0	-3	/
Cn1c(=NC(=O)c2ccc(S(=O)(=O)N3CCCc4ccccc43)cc2)sc2cc(S(C)(=O)=O)ccc21	-5	3	0	1
C=CCn1c(=O)c2ccc(C(=O)NCc3ccccc3)cc2n(Cc2cccc(Cl)c2)c1=O	-11	-30	9.5*	-1
COc1ccc2nc(-c3ccc(N)cc3)[nH]c2c1	-4	-8	-3	4
N#C/C(=C/c1ccc(N2CCCCCC2)o1)c1cccc(F)c1	-6	10	8.7*	0
CCCCN(Cc1ccco1)C(=O)c1cc2c(=O)[nH]c3ccc(C)cc3c2s1	0	8	36*	2
CC1(C)CC(=O)C2=C(C1)N(Cc1ccccc1)C(=O)C2(O)C(F)(F)F (stereo not drawn)	0	9	0	1
Cc1ccc(NCc2nc3ccccc3n2C)c(C)c1	-2	4	0	-1
SMILES	MsrA act	MC4R antag cAMP	MC4R ag barr	MsrA inh
O=C(CCN1C(=O)/C(=C\C=C\c2ccccc2)SC1=S)Nc1ccc(C(=O)O)cc1	-4	7	-1	0
O=c1c(Cl)c(Cl)cnn1Cc1ccc(F)cc1	-6	52*	-2	2
CCOC(=O)c1cc(-c2ccc(/C=C3/C(=O)NC(=O)C(C#N)=C3C)o2)ccc1Cl	-10	-3	1	0
CCn1c(SCC(=O)Nc2cc(C)on2)nc2sc3c(c2c1=O)CCCC3	-1	0	17*	1
N/C(=N\OC(=O)Cc1ccccc1)c1ccncc1	-3	5	-2	2
COc1cc(/C=N/Nc2nc3ccccc3o2)cc(OC)c1O	-13	2	-2	4.6*
O=C(CN1CCC(Cc2ccccc2)CC1)NC(=O)NCc1ccccc1	-1	9	9.6*	-1
COc1ccc(-c2cc(-c3ccc(OC)cc3)c(C#N)c(SC)n2)cc1	-3	4	-3	0
Cc1cc(C)cc(OCC(=O)OC/C(O)=C(\C#N)c2nc3ccccc3[nH]2)c1	-4	-5	14*	-1
COc1cc(/C=N/N=C(/N)c2nonc2N)cc(Br)c1OCc1cccc(C)c1	-3	9	5	3
Cc1cc(=O)[nH]c(SCC(=O)Nc2ccnc3ccccc23)n1	-4	6	-2	1
COc1cc(/C=N/NC(=O)c2sc(N)c(C#N)c2C)ccc1O	-16	-7	0	8.4*
CC(OC(=O)CCOc1ccccc1)C(=O)Nc1ccc(Cl)cn1 (stereo not drawn)	-15	8	1	1
CCc1ccc(NC(=O)Cn2nc(C(F)(F)F)c3c2CCC3)cc1	-11	-2	9.2*	1
Cc1ccccc1C(=O)Nc1nc(SCc2ccc(Cl)cc2)n[nH]1	-3	-9	8.7*	-2
C=CCn1c(NCc2ccc(OC)cc2O)nc2ccccc21	-4	-4	0	-1
Cc1cc(C)cc(NC(=O)Cn2nnc(C(=O)NCc3ccccc3Cl)c2N)c1	0	0	10*	-1
C#CCOCCOCCOCCNc1nc(N2CCN(C(=O)CCCCCCCCCCNC(=O)[C@@H](CCSC)n3cc(CCO)nn3)CC2)nc(N2CCN(C(=O)CCCCCCCCCCNC(=O)[C@H](CCCN=C(N)N)n3cc(C[C@@H](C)CC)nn3)CC2)n1	1	60*	0	/
CCOc1ccc(C(=O)Nc2ccc(Cl)cn2)cc1Cl	-3	-1	8.3*	-1
CSCCC(NC(=O)c1ccc(Cl)cc1)C(=O)OCC(=O)NCc1ccco1 (stereo not drawn)	-2	22	-2	0
Cc1cc(C)n2nc(N)c(N=Nc3ccc4c(c3)OCO4)c2n1	-2	-16	8.6*	0
O=C(/C=C/c1cccc(Cl)c1)c1ccc([N+](=O)[O-])o1	-3	34*	-4	0
COc1cc(/C=N/NC(=O)c2cccc(N3CCCC3=O)c2)ccc1O	-4	2	-1	5.4*
CCOc1ccc(Cn2nnc(C(=O)Nc3cc(C)cc(C)c3)c2N)cc1	1	-9	9.4*	1
O=C(c1cc(COc2ccc(F)cc2Cl)on1)N1CCCCCC1	-2	5	0	2
COc1ccc(/C=N/Nc2nonc2N)cc1OC	-2	2	0	4
